Experimental data pooled from the literature.
Protocols differ between the studies behind these lines.

| SMILES | assay | system | setting | measurement | result |
| --- | --- | --- | --- | --- | --- |
| CN1Cc2c(N)cccc2C(=O)N1C1CCC(=O)NC1=O (centres unmarked) | – | male Sprague-Dawley rat, plasma | intravenous, 1 mg/kg | clearance | 31.8 mL/min/kg |
| C=C(F)C(=O)N1CCN(c2nc(OC[C@@H]3CCCN3C)nc3c2CCN(c2cccc4cccc(Cl)c24)C3)C[C@@H]1CC#N | – | male Sprague-Dawley rat, plasma | intravenous, 5 mg/kg | clearance | 44 mL/min/kg |
| O=C1c2ccncc2C(=O)c2c1[nH]c1ccccc21 | – | rat, plasma | intravenous, 1 mg/kg, single dose | clearance | 13.1 mL/min |
| O=C1CC[C@H](N2Cc3cc(N4CCN(CC5CCN(c6ccc([C@@H]7c8ccc(O)cc8CC[C@@H]7c7ccccc7)cc6)CC5)CC4)ccc3C2=O)C(=O)N1 | – | male Sprague-Dawley rat, plasma | intravenous, 5 mg/kg, fed | clearance | 15.4 mL/min/kg |
| O=C(C=Cc1ccccc1)Nc1cc(-c2ccnc(N3CCC(O)CC3)c2)ccn1 | – | female Sprague-Dawley rat, plasma | intravenous, 5 mg/kg | clearance | 229 mL/min/kg |
| COc1ccccc1C(=O)/C=C/c1cn(Cc2cn(-c3ccnc4cc(Cl)ccc34)nn2)c2ccccc12 | haemolysis | human | 50 µM, 1 h, pH 7.4 | haemolysis | 1.7% |
| Nc1ccc(/C=C/C(=O)NCc2cc3cc(-c4ccc(C(=O)N5CCC(F)(F)CC5)cc4)cc(-c4ccc(F)cc4)c3o2)cn1 | – | rat, plasma | intravenous, 1 mg/kg | clearance | 0.169 mL/min/kg |
| CC1(CN)CCN(c2cnc3c(Sc4ccncc4Cl)n[nH]c3n2)CC1 | – | male Sprague-Dawley rat, plasma | intravenous, 2 mg/kg | clearance | 223 mL/min/kg |
